Test results reported in ChEMBL document CHEMBL1142962, “Antiproliferative prenylated stilbenes and flavonoids from Macaranga alnifolia from the Madagascar rainforest” (J Nat Prod, 2007).

Assays:
Type in all cases: functional
CCRF-CEM = assay: Growth inhibition of CCRF-CEM cells; conditions: Homo sapiens, read-out: Log TGI (converted)
Procedure, shortened: (§1)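 Tested in the NCI 60 human tumour cell line screen, which was run by NCI. The value for each line is the GI50, the concentration giving 50% growth inhibition. Results are also shown as a mean graph across the full panel.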

A498 = assay: Growth inhibition of A498 cells; conditions: Homo sapiens; procedure, shortened: as §1
UACC-62 = assay: Growth inhibition of UACC62 cells; conditions: Homo sapiens
PC-3 = assay: Growth inhibition of PC3 cells; conditions: Homo sapiens
SK-MEL-2 = assay: Growth inhibition of SK-MEL-2 cells; conditions: Homo sapiens
UO-31 = assay: Growth inhibition of UO31 cells; conditions: Homo sapiens
HOP-92 = assay: Growth inhibition of HOP92 cells; conditions: Homo sapiens
SN12C = assay: Growth inhibition of SN12C cells; conditions: Homo sapiens; procedure, shortened: as §1
MOLT-4 = assay: Growth inhibition of MOLT4 cells; conditions: Homo sapiens; procedure, shortened: as §1
SK-MEL-28 = assay: Growth inhibition of SK-MEL-28 cells; conditions: Homo sapiens; procedure, shortened: as §1
CAKI-1 = assay: Growth inhibition of CAKI1 cells; conditions: Homo sapiens; procedure, shortened: as §1
HCT-116 = assay: Growth inhibition of HCT116 cells; conditions: Homo sapiens
NCI-H322M = assay: Growth inhibition of NCI-H322M cells; conditions: Homo sapiens
UACC-257 = assay: Growth inhibition of UACC257 cells; conditions: Homo sapiens; procedure, shortened: as §1
SF-295 = assay: Growth inhibition of SF295 cells; conditions: Homo sapiens; procedure, shortened: as §1
SK-MEL-5 = assay: Growth inhibition of SK-MEL-5 cells; conditions: Homo sapiens
[1] = Growth inhibition of HS 578T cells; conditions: Homo sapiens
NCI-H460 = assay: Growth inhibition of NCI-H460 cells; conditions: Homo sapiens
MDA-MB-435 = assay: Growth inhibition of MDA-MB-435 cells; conditions: Homo sapiens
DU-145 = assay: Growth inhibition of DU145 cells; conditions: Homo sapiens; procedure, shortened: as §1
ACHN = assay: Growth inhibition of ACHN cells; conditions: Homo sapiens
EKVX = assay: Growth inhibition of EKVX cells; conditions: Homo sapiens; procedure, shortened: as §1
MCF7 = assay: Growth inhibition of MCF7 cells; conditions: Homo sapiens; procedure, shortened: as §1
SF-539 = assay: Growth inhibition of SF539 cells; conditions: Homo sapiens; procedure, shortened: as §1
HCC 2998 = assay: Growth inhibition of HCC2998 cells; conditions: Homo sapiens
OVCAR-8 = assay: Growth inhibition of OVCAR8 cells; conditions: Homo sapiens; procedure, shortened: as §1
[2] = read-out: Log LC50 (the source's name) (converted)

## COc1cc(/C=C/c2cc(O)c(CC=C(C)C)c(O)c2)cc2c1O[C@]1(C)C[C@@H](O)[C@@H](O)C(C)(C)[C@H]1C2 [SCHWEINFURTHIN E]
CCRF-CEM
  TGI: 10000 nM
A498
  LC50: > 100000 nM
A498; read-out: GI50
  GI50: < 10 nM
A498; read-out: Log TGI (converted)
  TGI: < 10 nM
A498; read-out: TGI
  TGI: < 10 nM
A498; read-out: pGI50 (converted)
  GI50: < 10 nM
UACC-62
  GI50: < 10 nM
UACC-62; [2]
  CC50: 4070 nM
UACC-62; read-out: Log TGI (converted)
  TGI: 372 nM
PC-3
  GI50: 138 nM
PC-3; [2]
  CC50: 47900 nM
PC-3; read-out: Log TGI (converted)
  TGI: 9550 nM
SK-MEL-2
  GI50: 3720 nM
SK-MEL-2; [2]
  CC50: > 100000 nM
SK-MEL-2; read-out: Log TGI (converted)
  TGI: > 100000 nM
UO-31
  GI50: 105 nM
UO-31; [2]
  CC50: > 100000 nM
UO-31; read-out: Log TGI (converted)
  TGI: > 100000 nM
HOP-92
  GI50: 794 nM
HOP-92; [2]
  CC50: > 100000 nM
HOP-92; read-out: Log TGI (converted)
  TGI: 5130 nM
SN12C
  GI50: 2090 nM
SN12C; [2]
  CC50: 34700 nM
SN12C; read-out: Log TGI (converted)
  TGI: 7590 nM
MOLT-4; read-out: GI50
  GI50: < 10 nM
MOLT-4; [2]
  CC50: > 100000 nM
MOLT-4; read-out: Log TGI (converted)
  TGI: < 10 nM
MOLT-4; read-out: TGI
  TGI: < 10 nM
MOLT-4; read-out: pGI50 (converted)
  GI50: < 10 nM
SK-MEL-28
  GI50: 372 nM
SK-MEL-28; [2]
  CC50: > 100000 nM
SK-MEL-28; read-out: Log TGI (converted)
  TGI: 5250 nM
CAKI-1; read-out: GI50
  GI50: < 10 nM
CAKI-1; [2]
  CC50: 550 nM
CAKI-1; read-out: Log TGI (converted)
  TGI: < 10 nM
CAKI-1; read-out: TGI
  TGI: < 10 nM
CAKI-1; read-out: pGI50 (converted)
  GI50: < 10 nM
HCT-116
  GI50: 20.9 nM
HCT-116; [2]
  CC50: 6920 nM
HCT-116; read-out: Log TGI (converted)
  TGI: 871 nM
NCI-H322M
  GI50: 288 nM
NCI-H322M; [2]
  CC50: 13800 nM
NCI-H322M; read-out: Log TGI (converted)
  TGI: 2240 nM
UACC-257
  GI50: 166 nM
UACC-257; [2]
  CC50: 37200 nM
UACC-257; read-out: Log TGI (converted)
  TGI: 3630 nM
SF-295
  GI50: < 10 nM
  TGI: < 10 nM
SK-MEL-5
  GI50: 661 nM
SK-MEL-5; [2]
  CC50: 5620 nM
SK-MEL-5; read-out: Log TGI (converted)
  TGI: 2240 nM
[1]
  GI50: < 10 nM
[1]; [2]
  CC50: > 100000 nM
[1]; read-out: Log TGI (converted)
  TGI: 363 nM
NCI-H460
  GI50: 151 nM
NCI-H460; [2]
  CC50: > 100000 nM
NCI-H460; read-out: Log TGI (converted)
  TGI: > 100000 nM
MDA-MB-435
  GI50: 123 nM
MDA-MB-435; [2]
  CC50: 8710 nM
MDA-MB-435; read-out: Log TGI (converted)
  TGI: 1950 nM
DU-145
  GI50: 468 nM
DU-145; [2]
  CC50: 72400 nM
DU-145; read-out: Log TGI (converted)
  TGI: 14100 nM
ACHN
  GI50: 372 nM
ACHN; [2]
  CC50: 13200 nM
ACHN; read-out: Log TGI (converted)
  TGI: 3020 nM
EKVX
  GI50: 2140 nM
EKVX; [2]
  CC50: > 100000 nM
EKVX; read-out: Log TGI (converted)
  TGI: 28200 nM
MCF7
  GI50: 61.7 nM
MCF7; [2]
  CC50: > 100000 nM
MCF7; read-out: Log TGI (converted)
  TGI: 26900 nM
SF-539
  GI50: < 10 nM
SF-539; read-out: Log TGI (converted)
  TGI: 158 nM
HCC 2998
  GI50: 1020 nM
HCC 2998; [2]
  CC50: 6460 nM
HCC 2998; read-out: Log TGI (converted)
  TGI: 2570 nM
OVCAR-8; read-out: GI50
  GI50: 2200 nM
OVCAR-8; [2]
  CC50: > 100000 nM
OVCAR-8; read-out: Log TGI (converted)
  TGI: 6760 nM
OVCAR-8; read-out: pGI50 (converted)
  GI50: 2510 nM
